Laboratory results: article PMC3457684 (Science translational medicine, 2012)
Values joined by “and” are separate entries in the source; they are usually repeats but may differ in a detail not shown here. Equal entries are not always repeated. Where two headings read alike, the source gives them in different places.

Experiments:
[1] = test system: L. donovani (strain LdBOB) promastigotes; assay: In vitro drug sensitivity assay, promastigotes; format: cell-based, Leishmania donovani; conditions: for EC50: Leishmania donovani, 72 h, read-out: L. donovani EC50, Promastigote
How it was run: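 Clonal LdBOB promastigotes were grown at 26 °C in stage-specific medium. Triplicate cultures were seeded at 1 × 10⁵ parasites ml⁻¹ with test compound for 72 h, then given 50 μM resazurin, and fluorescence (ex 528, em 590 nm) was read after 4 h. For isobolograms, mid-log promastigotes received the two metabolites in fixed combinations relative to their respective EC50s. The EC50 of each combination was determined at 72 h (triplicate, mean ± SD) and plotted.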

[2] = Fexinidazole exposure in mice after acute oral dosing; format: in vivo, BALB/c mice; conditions: single oral dose of fexinidazole 200 mg kg^−1, mouse blood
[3] = test system: L. donovani (strain LdBOB) axenic amastigotes overexpressing L. major nitroreductase; assay: Drug susceptibility of axenic amastigotes overexpressing L. major nitroreductase; format: cell-based, Leishmania donovani; conditions: for shift in sensitivity, nitroreductase overexpressing vs wildtype: axenic amastigotes; for EC50: read-out: EC50, axenic amastigotes overexpressing nitroreductase
[4] = test system: L. donovani (strain LdBOB) axenic amastigotes; assay: Cytocidal effect on axenic amastigotes; format: cell-based, Leishmania donovani; conditions: drug at 10 times its EC50 (sulfone 36 μM), wash-out and sub-culture without drug
How it was run: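 Early-log LdBOB axenic amastigotes (~1 × 10⁶ ml⁻¹), grown at 37 °C in 5% CO₂, were exposed to test compound at 36 μM. At intervals, cell density was counted, and samples were removed, washed and resuspended in fresh drug-free medium. Viability of washed parasites was followed for up to 72 h after drug removal to find the point of irreversible toxicity.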

[5] = Plasma protein binding by equilibrium dialysis; format: in vitro ADME; conditions: mouse
[6] = test system: L. donovani (strain LdBOB) axenic amastigotes; assay: In vitro drug sensitivity assay, axenic amastigotes; format: cell-based; conditions: Leishmania donovani
How it was run: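 Clonal LdBOB axenic amastigotes were grown at 37 °C in 5% CO₂ in stage-specific medium and cycled between stages after at most 7 passages. Triplicate cultures were seeded at 1 × 10⁵ parasites ml⁻¹ with test compound for 72 h. Resazurin (50 μM) was added, and fluorescence (ex 528, em 590 nm) was read 4 h later. At least three experiments were run; results are weighted mean plus weighted standard deviation.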

L. donovani = conditions: similar in vivo studies; cited from earlier work
L. donovani strain LV9 = assay: In vivo drug sensitivity, mouse model of visceral leishmaniasis; design: species or system BALB/c mice; conditions: oral, once daily for 5 days
[7] = test system: intracellular L. donovani (LV9) amastigotes in peritoneal mouse macrophages; assay: In macrophage drug sensitivity assay; format: cell-based, Leishmania donovani; conditions: strain LV9, peritoneal mouse macrophages, 72h
[8] = 72 h, read-out: L. donovani EC50, Axenic amastigote
[9] = read-out: EC50, wildtype axenic amastigotes

Row | SMILES | EC50 [1] [µM] | time blood concentration stays above EC99 [2] | shift in sensitivity, nitroreductase overexpressing vs wildtype [3] | EC50 [3] [µM] | exposure time after which no viable parasites could be recovered [4] [h] | fraction unbound [5] | EC50 [6, 8] [µM] | EC50 [6, 9] [µM] | interaction in combination (isobologram) ([1]; fexinidazole sulfoxide plus sulfone, LdBOB promastigotes, 72h) | ED50 (L. donovani) [mg/kg] | ED90 (L. donovani) [mg/kg] | tolerability in mice (L. donovani strain LV9; up to 200 mg kg^−1) | ED50 (L. donovani strain LV9; liver parasite burden day 14) | L. donovani EC50, Amastigote (in macrophages) [7]
1 | Cn1c([N+](=O)[O-])cnc1COc1ccc(S(C)(=O)=O)cc1 [Fexinidazole sulfone, fexinidazole sulfone] | 4.8 ± 0.1 | more than 24 h | 19 fold | 0.23 ± 0.1 | 30 | 0.73 | 1.6 ± 0.1 | 4.4 ± 0.1 |  |  |  |  |  | 
2 | Cn1c([N+](=O)[O-])cnc1COc1ccc([S+](C)[O-])cc1 (stereo not drawn) [Fexinidazole sulfoxide, fexinidazole sulfoxide] | 3.1 ± 0.1 | 8 h |  |  | 30 | 0.86 | 4.5 ± 0.3 |  | additive |  |  |  |  | 
3 | CC1CS(=O)(=O)CCN1/N=C/c1ccc([N+](=O)[O-])o1 (stereo not drawn) [nifurtimox] |  |  | 27 fold | 0.2 ± 0.1 |  |  |  | 5.6 ± 0.2 |  |  |  |  |  | 
4 | O.O.O.O.O.O.O.O.O.O=C([O-])[C@@H]1[O][Sb](=[O])([O][Sb]2(=[O])[O][C@H]([C@H](O)CO)[C@H](O)[C@H](C(=O)[O-])[O]2)[O][C@H]([C@H](O)CO)[C@@H]1O.[Na+].[Na+].[Na+] (stereo partly drawn) [Pentostam] |  |  |  |  |  |  |  |  |  | 20 | 57 |  |  | 
5 | CSc1ccc(OCc2ncc([N+](=O)[O-])n2C)cc1 [Fexinidazole, fexinidazole] | 5.6 ± 0.2 |  | 19 fold |  |  | 0.15 | 2.8 ± 0.1 |  |  |  |  | well tolerated | ~12 mg/kg and 11.9 ± 2.3 mg/kg | inactive
6 | CCCCCCCCCCCCCCCCOP(=O)([O-])OCC[N+](C)(C)C [Miltefosine, miltefosine] | 6.1 ± 0.3 |  | no concomitant shift | 4.9 ± 0.2 |  | 0.002 | 4.4 ± 0.2 |  |  | 4 | 27 |  |  | 
